Test results reported in ChEMBL document CHEMBL1177718, “Phosphoramidate ProTides of 2'-C-methylguanosine as highly potent inhibitors of hepatitis C virus. Study of their in vitro and in vivo properties” (J Med Chem, 2010).
pEC50: −log10 of the molar value.

Experiments:
[1] = system: Plasma; experiment: Dose normalized AUC in ICR mouse plasma at 50 mg/kg, po by LC-MS/MS analysis; assay type: ADME, organism-based; set-up: dose 50 mg/kg, route oral; conditions: in vivo
[2] = system: Liver; experiment: AUC (0 to 6 hrs) in ICR mouse liver at 50 mg/kg, po by LC-MS/MS analysis; assay type: ADME, organism-based; set-up: time < 6 hr, dose 50 mg/kg, route oral; conditions: in vivo
[3] = system: Liver; experiment: Dose normalized AUC in ICR mouse liver at 50 mg/kg, po by LC-MS/MS analysis; assay type: ADME, organism-based; set-up: dose 50 mg/kg, route oral; conditions: in vivo
[4] = Metabolic stability in dog intestine S9 fraction assessed as compound remaining at 10 uM after 60 mins by HPLC analysis in absence of NADP; assay type: ADME, tissue-based, Canis lupus familiaris; conditions: read-out: Stability
How it was run: (§1)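 Liver or intestinal S9 at final 1 mg/mL in 50 mM potassium phosphate, with or without NADPH-regenerating system (1.3 mM NADP, 3.3 mM glucose-6-phosphate, 0.4 U/mL G6PDH, 3.3 mM MgCl₂); 10 min preincubation at 37 °C; compound at final 10 μM; samples at start and 60 min quenched in cold acetonitrile, centrifuged, HPLC; % parent remaining.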

[5] = Metabolic stability in human intestine S9 fraction assessed as compound remaining at 10 uM after 60 mins by HPLC analysis in presence of NADP; assay type: ADME, tissue-based; conditions: read-out: Stability; how it was run: as §1
[6] = Metabolic stability in human intestine S9 fraction assessed as compound remaining at 10 uM after 60 mins by HPLC analysis in absence of NADP; assay type: ADME, tissue-based; conditions: read-out: Stability; how it was run: as §1
[7] = Metabolic stability in dog intestine S9 fraction assessed as compound remaining at 10 uM after 60 mins by HPLC analysis in presence of NADP; assay type: ADME, tissue-based, Canis lupus familiaris; conditions: read-out: Stability; how it was run: as §1
[8] = Metabolic stability in dog liver S9 fraction assessed as compound remaining at 10 uM after 60 mins by HPLC analysis in absence of NADP; assay type: ADME, subcellular, Canis lupus familiaris; conditions: read-out: Stability; how it was run: as §1
[9] = Metabolic stability in dog liver S9 fraction assessed as compound remaining at 10 uM after 60 mins by HPLC analysis in presence of NADP; assay type: ADME, subcellular, Canis lupus familiaris; conditions: read-out: Stability; how it was run: as §1
[10] = Metabolic stability in mouse plasma assessed as compound remaining at 1 ug/ml after 30 mins; assay type: ADME, cell-free; conditions: read-out: Stability
[11] = Cytotoxicity against human HuH7 cells after 72 hrs by celltiter-glo assay; assay type: cell-based, Huh-7
How it was run: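 Replicon 1b Huh7 cells seeded 2 × 10⁴/well; after 24 h, 11 serial 2× dilutions from 100 μM (three repeats each) with no-compound control; 72 h at 37 °C, CO₂, log-phase growth; viability by CellTiter-Glo luminescence; CC₅₀ = concentration giving 50% signal.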

[12] = system: Hepatitis C virus; experiment: Antiviral activity against HCV1b infected in human HuH7 cells assessed as inhibition of viral replication after 48 hrs by luciferase reporter gene assay; assay type: functional, organism-based, Hepacivirus hominis; conditions: genotype 1b, Huh-7, 48 h
How it was run: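 Huh7 cells carrying genotype 1b bicistronic subgenomic replicon, seeded 2 × 10⁴/well without G-418; compounds added 18-24 h later, 48 h exposure; 3× or 4× serial dilutions over 0.0001-10 μM in triplicate/quadruplicate; Renilla luciferase read-out versus untreated cells; EC₅₀ by four-parameter sigmoidal nonlinear regression; at least three independent assays.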

[13] = Metabolic stability in human liver S9 fraction assessed as compound remaining at 10 uM after 60 mins by HPLC analysis in absence of NADP; assay type: ADME, subcellular; conditions: read-out: Stability; how it was run: as §1
[14] = Metabolic stability in human liver S9 fraction assessed as compound remaining at 10 uM after 60 mins by HPLC analysis in presence of NADP; assay type: ADME, subcellular; conditions: read-out: Stability; how it was run: as §1
[15] = Metabolic stability in cynomolgus monkey liver S9 fraction assessed as compound remaining at 10 uM after 60 mins by HPLC analysis in presence of NADP; assay type: ADME, subcellular, Macaca fascicularis; conditions: read-out: Stability; how it was run: as §1
[16] = Metabolic stability in cynomolgus monkey liver S9 fraction assessed as compound remaining at 10 uM after 60 mins by HPLC analysis in absence of NADP; assay type: ADME, subcellular, Macaca fascicularis; conditions: read-out: Stability; how it was run: as §1
[17] = Metabolic stability in cynomolgus monkey intestine S9 fraction assessed as compound remaining at 10 uM after 60 mins by HPLC analysis in presence of NADP; assay type: ADME, tissue-based, Macaca fascicularis; conditions: read-out: Stability; how it was run: as §1
[18] = Metabolic stability in cynomolgus monkey intestine S9 fraction assessed as compound remaining at 10 uM after 60 mins by HPLC analysis in absence of NADP; assay type: ADME, tissue-based, Macaca fascicularis; conditions: read-out: Stability; how it was run: as §1
[19] = Metabolic stability in rat liver S9 fraction assessed as compound remaining at 10 uM after 60 mins by HPLC analysis in presence of NADP; assay type: ADME, subcellular; conditions: read-out: Stability
How it was run: (§2)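 Rat liver or intestinal S9 at 1 mg/mL final in 50 mM potassium phosphate, with or without NADPH-regenerating system (final 1.3 mM NADP, 3.3 mM glucose-6-phosphate, 0.4 U/mL G6P dehydrogenase, 3.3 mM MgCl2). Preincubated 10 min at 37 °C with shaking, started with compound at 10 μM final. Samples taken at 0 and 60 min, quenched in cold acetonitrile, centrifuged, and parent disappearance measured by HPLC.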

[20] = Metabolic stability in rat liver S9 fraction assessed as compound remaining at 10 uM after 60 mins by HPLC analysis in absence of NADP; assay type: ADME, subcellular; conditions: read-out: Stability; how it was run: as §2
[21] = Metabolic stability in rat intestine S9 fraction assessed as compound remaining at 10 uM after 60 mins by HPLC analysis in presence of NADP; assay type: ADME, tissue-based; conditions: read-out: Stability; how it was run: as §2
[22] = Metabolic stability in rat intestine S9 fraction assessed as compound remaining at 10 uM after 60 mins by HPLC analysis in absence of NADP; assay type: ADME, tissue-based; conditions: read-out: Stability; how it was run: as §2
[23] = Cmax in ICR mouse plasma at 50 mg/kg, po by LC-MS/MS analysis; assay type: ADME, organism-based; set-up: dose 50 mg/kg, route oral
[24] = Metabolic stability in mouse plasma assessed as compound remaining at 1 ug/ml after 4 hrs; assay type: ADME, cell-free; conditions: read-out: Stability
[25] = Metabolic stability in cynomolgus monkey liver S9 fraction assessed as compound remaining at 10 uM after 30 mins by HPLC analysis in presence of NADP; assay type: ADME, subcellular, Macaca fascicularis; conditions: read-out: Stability
[26] = Metabolic stability in cynomolgus monkey liver S9 fraction assessed as compound remaining at 10 uM after 30 mins by HPLC analysis in absence of NADP; assay type: ADME, subcellular, Macaca fascicularis; conditions: read-out: Stability
[27] = Metabolic stability in cynomolgus monkey intestine S9 fraction assessed as compound remaining at 10 uM after 30 mins by HPLC analysis in presence of NADP; assay type: ADME, tissue-based, Macaca fascicularis; conditions: read-out: Stability
[28] = Metabolic stability in cynomolgus monkey intestine S9 fraction assessed as compound remaining at 10 uM after 30 mins by HPLC analysis in absence of NADP; assay type: ADME, tissue-based, Macaca fascicularis; conditions: read-out: Stability
[29] = Metabolic stability in human liver S9 fraction assessed as compound remaining at 10 uM after 30 mins by HPLC analysis in presence of NADP; assay type: ADME, subcellular; conditions: read-out: Stability
[30] = Metabolic stability in human liver S9 fraction assessed as compound remaining at 10 uM after 30 mins by HPLC analysis in absence of NADP; assay type: ADME, subcellular; conditions: read-out: Stability
[31] = Metabolic stability in human intestine S9 fraction assessed as compound remaining at 10 uM after 30 mins by HPLC analysis in presence of NADP; assay type: ADME, tissue-based; conditions: read-out: Stability
[32] = Metabolic stability in human intestine S9 fraction assessed as compound remaining at 10 uM after 30 mins by HPLC analysis in absence of NADP; assay type: ADME, tissue-based; conditions: read-out: Stability
[33] = system: Liver; experiment: AUC (0 to 24 hrs) in ICR mouse liver at 50 mg/kg, po by LC-MS/MS analysis; assay type: ADME, organism-based; set-up: time < 24 hr, dose 50 mg/kg, route oral; conditions: in vivo
[34] = Oral bioavailability in ICR mouse at 50 mg/kg; assay type: ADME, organism-based; conditions: in vivo
[35] = Oral bioavailability in cynomolgus monkey at 50 mg/kg; assay type: ADME, organism-based, Macaca fascicularis; conditions: in vivo

Structure (SMILES)	AUC [1] [ng·h/mL]	AUC [2] [ng·h/g]	AUC [3] [ng·h/g]	remaining at 1 h, 10 µM [4] [%]	remaining at 1 h, 10 µM [5] [%]	remaining at 1 h, 10 µM [6] [%]	remaining at 1 h, 10 µM [7] [%]	remaining at 1 h, 10 µM [8] [%]	remaining at 1 h, 10 µM [9] [%]	remaining at 0.5 h, 1 ug/ml [10] [%]	CC50 at 72 h [11] [nM]	pEC50 [12]	remaining at 1 h, 10 µM [13] [%]	remaining at 1 h, 10 µM [14] [%]	remaining at 1 h, 10 µM [15] [%]	remaining at 1 h, 10 µM [19] [%]	remaining at 1 h, 10 µM [20] [%]	remaining at 1 h, 10 µM [21] [%]	remaining at 1 h, 10 µM [22] [%]	Cmax [23] [ng/mL]	further results
C[C@H](NP(=O)(OC[C@H]1O[C@@H](n2cnc3c(=O)[nH]c(N)nc32)[C@](C)(O)[C@@H]1O)Oc1cccc2ccccc12)C(=O)OCC(C)(C)C (some centres not stated)	38	1584	32	56	28	49	42	87	49	0.3	> 100000	7.24	59	7	16	5	31	57	86	262	remaining at 1 h, 10 µM [16]: 88%; remaining at 1 h, 10 µM [17]: 20%; remaining at 1 h, 10 µM [18]: 68%
CC(C)[C@H](NP(=O)(OC[C@H]1O[C@@H](n2cnc3c(=O)[nH]c(N)nc32)[C@](C)(O)[C@@H]1O)Oc1cccc2ccccc12)C(=O)OCc1ccccc1 (some centres not stated)	40	1940	97	72	24	70	56	75	56	89	> 100000	6.12	78	0		8	62	65	81	504	remaining at 4 h, 1 ug/ml [24]: 66%; remaining at 0.5 h, 10 µM [25]: 0%; remaining at 0.5 h, 10 µM [26]: 77%; remaining at 0.5 h, 10 µM [27]: 25%; remaining at 0.5 h, 10 µM [28]: 77%
CC(C)C[C@H](NP(=O)(OC[C@H]1O[C@@H](n2cnc3c(=O)[nH]c(N)nc32)[C@](C)(O)[C@@H]1O)Oc1cccc2ccccc12)C(=O)OCc1ccccc1 (some centres not stated)				33			12	48	14	2	> 50000	6.92									remaining at 0.5 h, 10 µM [29]: 0%; remaining at 0.5 h, 10 µM [30]: 44%; remaining at 0.5 h, 10 µM [31]: 8%; remaining at 0.5 h, 10 µM [32]: 28%
CC[C@H](C)[C@H](NP(=O)(OC[C@H]1O[C@@H](n2cnc3c(=O)[nH]c(N)nc32)[C@](C)(O)[C@@H]1O)Oc1cccc2ccccc12)C(=O)OCc1ccccc1 (some centres not stated)				96	52	74	87	84	64	100	> 50000	6.05	83	29	0	37	78	71	70		remaining at 4 h, 1 ug/ml [24]: 95%; remaining at 1 h, 10 µM [16]: 89%; remaining at 1 h, 10 µM [17]: 29%; remaining at 1 h, 10 µM [18]: 95%
C[C@@]1(O)[C@H](O)[C@@H](CO)O[C@H]1n1cnc2c(=O)[nH]c(N)nc21 [2'-B-METHYL-GUANOSINE]	411	16510	737								> 100000	5.46								5200	AUC [33]: 36868 ng·h/g; bioavailability [34]: 85%; bioavailability [35]: 10%
